Data: ChEMBL document CHEMBL5038571, “Design and Synthesis of EZH2-Based PROTACs to Degrade the PRC2 Complex for Targeting the Noncatalytic Activity of EZH2” (J Med Chem, 2021)
Activity calls are given as the source filed them.

How the values were obtained:
[1] = target: T1, Protein cereblon/Histone-lysine N-methyltransferase EZH2 (Homo sapiens) (UniProt Q15910+Q96SW2); test: PROTAC activity at CRBN E3 ligase/EZH2 in PRC2 complex in human WSUDLCL2 cells assessed as induction of RbAp48 degradation by measuring reduction in RbAp48 protein level at 1 uM measured after 48 to 72 hrs by Western blot analysis; assay type: cell-based; conditions: time 48-72 hrs
[2] = target: T1, Protein cereblon/Histone-lysine N-methyltransferase EZH2 (Homo sapiens); test: PROTAC activity at CRBN E3 ligase/EZH2 in PRC2 complex in human WSUDLCL2 cells assessed as increase in EED ubiquitination at 1 uM measured after 48 hrs by co-immunoprecipitation assay; assay type: cell-based
Method in brief: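 WSU-DLCL-2 cells treated with 1 μM compound for 48 h and lysed in RIPA buffer. Lysates incubated with antibodies overnight at 4 °C, then 3 h with Protein G agarose beads at 4 °C. Proteins eluted in IP buffer and ubiquitination of the target probed by immunoblot.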

[3] = target: T1, Protein cereblon/Histone-lysine N-methyltransferase EZH2 (Homo sapiens); test: PROTAC activity at CRBN E3 ligase/EZH2 in PRC2 complex in human WSUDLCL2 cells assessed as downregulation of EZH2 expression at 1 uM pretreated with lenalidomide for 4 hrs followed by compound addition and measured after 48 hrs by Western blot analysis; assay type: cell-based
Method in brief: (§1)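 WSU-DLCL-2 cells pretreated 4 h with the named inhibitor, then compound added and incubated a further 48 h. EZH2, SUZ12, EED and RbAp48 measured by western blot (nitrocellulose transfer, skim-milk block, primary antibody overnight at 4 °C, chemiluminescent detection).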

[4] = target: T1, Protein cereblon/Histone-lysine N-methyltransferase EZH2 (Homo sapiens); test: PROTAC activity at CRBN E3 ligase/EZH2 in PRC2 complex in human WSUDLCL2 cells assessed as downregulation of EED expression at 1 uM pretreated with lenalidomide for 4 hrs followed by compound addition and measured after 48 hrs by Western blot analysis; assay type: cell-based; method in brief: as §1
[5] = target: T1, Protein cereblon/Histone-lysine N-methyltransferase EZH2 (Homo sapiens); test: PROTAC activity at CRBN E3 ligase/EZH2 in PRC2 complex in human A2780 cells assessed as reduction in H3K27me3 level at 1 uM incubated for 48 hrs by Western blot analysis; assay type: cell-based
Method in brief: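 Cancer cell lines exposed to 1 μM compound for 48 h. Lysates immunoblotted (SDS-PAGE, nitrocellulose, 5% milk block, primary antibody overnight at 4 °C) for EZH2, SUZ12, EED, RbAp48 and H3K27me3. Bands quantified by densitometry and normalized to GAPDH.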

[6] = tested on: NCI-H1299; test: Downregulation of CENPK mRNA expression in human NCI-H1299 cells at 10 uM incubated for 48 hrs by qRT-PCR analysis; assay type: functional, cell-based
Method in brief: (§2)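 Cells treated 48 h. Total RNA extracted with Trizol, reverse-transcribed, and SYBR RT-qPCR run: 95 °C 30 s, then 40 cycles of 95 °C 6 s and 60 °C 20 s. mRNA normalized to the DMSO-treated group. Mean SD of three independent experiments, t-test versus DMSO.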

[7] = tested on: NCI-H1299; test: Antiproliferative activity against human NCI-H1299 cells harboring SWI/SNF mutant assessed as inhibition of cell growth at 10 uM treated for 9 days by optical microscopic analysis; assay type: functional, cell-based; conditions: time 9.0 day
Method in brief: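 Cells seeded at 5 × 10³ per well, grown 24 h, then exposed to compound at 10 μM for 9 days with medium refreshed. Cells were photographed and counted on days 1, 3, 5, 7 and 9. For lines 1-2, EZH2-targeting or control shRNA was induced in the cells. Mean SD of three independent experiments; t-test against control.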

[8] = tested on: NCI-H1299; test: Downregulation of ARL6IP mRNA expression in human NCI-H1299 cells at 10 uM incubated for 48 hrs by qRT-PCR analysis; assay type: functional, cell-based; method in brief: as §2
[9] = target: T1, Protein cereblon/Histone-lysine N-methyltransferase EZH2 (Homo sapiens); test: PROTAC activity at CRBN E3 ligase/EZH2 in PRC2 complex in human WSUDLCL2 cells assessed as induction of SUZ12 degradation at 1 uM measured up to 2 hrs by Western blot analysis; assay type: cell-based; conditions: time hrs <=2
[10] = target: T1, Protein cereblon/Histone-lysine N-methyltransferase EZH2 (Homo sapiens); test: PROTAC activity at CRBN E3 ligase/EZH2 in PRC2 complex in human WSUDLCL2 cells assessed as reduction in H3K27me3 level incubated for 48 hrs by Western blot analysis; assay type: cell-based; conditions: dose 1-10 µM
Method in brief: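 WSU-DLCL-2 cells treated 48 h (1 μM for the single-concentration screen), lysed; SDS-PAGE, nitrocellulose transfer, 5% milk block, primary antibody 4 °C overnight, chemiluminescence. Bands quantified by densitometry, normalized to GAPDH, expressed relative to DMSO-treated cells; mean ± SD of three independent experiments, t-test.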

[11] = target: T1, Protein cereblon/Histone-lysine N-methyltransferase EZH2 (Homo sapiens); test: PROTAC activity at CRBN E3 ligase/EZH2 in PRC2 complex in human WSUDLCL2 cells assessed as downregulation of SUZ12 expression at 1 uM pretreated with EED226 for 4 hrs followed by compound addition and measured after 48 hrs by Western blot analysis; assay type: cell-based; method in brief: as §1
[12] = target: T2, Histone-lysine N-methyltransferase EZH1 (Homo sapiens, UniProt Q92800); test: Inhibition of recombinant full length human N-terminal FLAG-tagged EZH1 in PRC2 complex expressed in baculovirus system using SAM as substrate preincubated for 15 mins followed by substrate addition and measured after 60 mins by AlphaLISA immunodetection assay
T2 sequence (Q92800 whole entry): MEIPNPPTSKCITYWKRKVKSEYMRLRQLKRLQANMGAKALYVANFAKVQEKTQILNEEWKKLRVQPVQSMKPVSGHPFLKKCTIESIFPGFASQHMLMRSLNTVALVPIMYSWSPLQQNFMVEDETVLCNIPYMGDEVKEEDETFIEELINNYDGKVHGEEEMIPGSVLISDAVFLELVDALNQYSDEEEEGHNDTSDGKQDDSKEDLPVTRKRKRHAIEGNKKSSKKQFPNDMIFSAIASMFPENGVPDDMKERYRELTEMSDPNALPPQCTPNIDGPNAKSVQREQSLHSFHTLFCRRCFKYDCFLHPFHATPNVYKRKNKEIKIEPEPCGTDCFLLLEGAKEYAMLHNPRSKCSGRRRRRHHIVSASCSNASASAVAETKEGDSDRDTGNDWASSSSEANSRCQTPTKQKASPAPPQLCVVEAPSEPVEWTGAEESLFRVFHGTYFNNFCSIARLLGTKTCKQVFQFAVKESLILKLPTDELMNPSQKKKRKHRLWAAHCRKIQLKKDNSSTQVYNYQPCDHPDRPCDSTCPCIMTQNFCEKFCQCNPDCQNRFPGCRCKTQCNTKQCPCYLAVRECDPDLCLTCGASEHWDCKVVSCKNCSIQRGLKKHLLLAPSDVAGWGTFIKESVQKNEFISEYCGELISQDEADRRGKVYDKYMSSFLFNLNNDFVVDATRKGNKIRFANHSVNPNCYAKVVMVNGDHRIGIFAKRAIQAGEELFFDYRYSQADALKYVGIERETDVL

T1 sequence (Q15910 whole entry, looked up): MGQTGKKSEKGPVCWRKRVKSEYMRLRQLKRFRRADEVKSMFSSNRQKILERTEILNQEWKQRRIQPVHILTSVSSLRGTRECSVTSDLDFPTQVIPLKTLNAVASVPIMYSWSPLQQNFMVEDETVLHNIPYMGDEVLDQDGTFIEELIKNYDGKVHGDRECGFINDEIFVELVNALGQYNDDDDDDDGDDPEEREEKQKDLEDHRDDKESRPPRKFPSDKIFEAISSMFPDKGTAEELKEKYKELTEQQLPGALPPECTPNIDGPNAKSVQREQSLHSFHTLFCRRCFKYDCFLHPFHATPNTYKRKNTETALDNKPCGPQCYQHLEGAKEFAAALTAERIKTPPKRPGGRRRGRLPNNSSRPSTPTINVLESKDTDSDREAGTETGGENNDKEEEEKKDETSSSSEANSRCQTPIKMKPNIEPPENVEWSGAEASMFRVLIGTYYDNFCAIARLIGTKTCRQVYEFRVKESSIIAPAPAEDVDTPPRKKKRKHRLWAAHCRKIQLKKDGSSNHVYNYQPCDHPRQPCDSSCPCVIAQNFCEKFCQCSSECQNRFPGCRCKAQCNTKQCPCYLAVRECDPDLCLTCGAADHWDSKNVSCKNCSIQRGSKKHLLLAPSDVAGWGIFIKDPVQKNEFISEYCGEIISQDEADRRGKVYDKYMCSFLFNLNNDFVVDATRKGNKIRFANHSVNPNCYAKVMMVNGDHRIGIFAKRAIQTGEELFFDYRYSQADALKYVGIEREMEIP
T1 sequence (Q96SW2 whole entry, looked up): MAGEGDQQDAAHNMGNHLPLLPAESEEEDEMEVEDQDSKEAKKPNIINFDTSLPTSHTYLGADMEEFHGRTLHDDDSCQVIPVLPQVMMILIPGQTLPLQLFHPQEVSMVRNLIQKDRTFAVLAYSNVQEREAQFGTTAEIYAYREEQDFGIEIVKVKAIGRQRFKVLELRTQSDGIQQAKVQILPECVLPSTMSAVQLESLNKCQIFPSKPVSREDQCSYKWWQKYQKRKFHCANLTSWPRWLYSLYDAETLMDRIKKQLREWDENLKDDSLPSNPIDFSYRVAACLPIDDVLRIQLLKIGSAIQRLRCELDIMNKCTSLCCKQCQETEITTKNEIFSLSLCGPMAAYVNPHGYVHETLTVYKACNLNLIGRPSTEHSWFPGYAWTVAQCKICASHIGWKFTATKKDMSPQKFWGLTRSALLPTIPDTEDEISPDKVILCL

CCN(c1cc(-c2ccc(CN3CCN(CCCCCCCOc4cccc5c4C(=O)N(C4CCC(=O)NC4=O)C5=O)CC3)cc2)cc(C(=O)NCc2c(C)cc(C)[nH]c2=O)c1C)C1CCOCC1 (configuration not stated)
inactive: Activity [3] | Activity [4] | Activity [9]
active: Activity [1] | Activity [2] | Activity [5] | Activity [6] | Activity [7] | Activity [8] | Activity [10] Dose-Dependent Effect | Activity [11]
179 nM: IC50 [12]
